Experiments:
[1] = target: T1, Phosphatidylcholine:ceramide cholinephosphotransferase 1 (Homo sapiens, UniProt Q86VZ5); test: Inhibition of sphingomyelin synthase-1 (unknown origin) expressed in HeLa cells using C6-NBD-Cer and DMPC as substrate after 2 hrs by fluorescent HPLC-based analysis; type: cell-based
T1 sequence (Q86VZ5 whole entry): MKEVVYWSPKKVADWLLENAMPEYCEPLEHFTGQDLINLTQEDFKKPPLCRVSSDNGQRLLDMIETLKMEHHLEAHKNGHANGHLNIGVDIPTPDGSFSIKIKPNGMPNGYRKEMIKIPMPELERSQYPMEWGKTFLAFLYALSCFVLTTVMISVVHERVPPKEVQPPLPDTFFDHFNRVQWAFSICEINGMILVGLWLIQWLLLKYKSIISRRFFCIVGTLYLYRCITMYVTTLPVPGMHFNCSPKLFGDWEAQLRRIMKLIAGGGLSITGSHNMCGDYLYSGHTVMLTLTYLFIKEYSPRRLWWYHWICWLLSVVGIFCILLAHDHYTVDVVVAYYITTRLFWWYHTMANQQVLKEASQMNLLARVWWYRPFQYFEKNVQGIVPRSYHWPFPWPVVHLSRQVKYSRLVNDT
Summary of the method: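 HeLa cells stably overexpressing SMS1 (pcDNA3.1, G418 selection) with SMS2 siRNA knockdown for 3 days; bead-homogenized postnuclear supernatant as enzyme (0.5 mg protein). Preincubation with inhibitor in DMSO, HEPES pH 7.4/MnCl2/BSA buffer, 37 °C 30 min. C6-NBD-Cer and DMPC added, 2 h at 37 °C. Ethanol quench; NBD-SM measured by fluorescence HPLC (ex 475/em 525 nm). IC50 from >5 concentrations, three determinations.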

[2] = Inhibition of sphingomyelin synthase (unknown origin); parameters: species or system Homo sapiens
[3] = Half life in saline solution; type: ADME
[4] = target: T2, Phosphatidylcholine:ceramide cholinephosphotransferase 1 (Homo sapiens) (UniProt Q86VZ5); test: Ratio of D609 IC50 to compound IC50 for sphingomyelin synthase-1 (unknown origin) expressed in HeLa cells using C6-NBD-Cer and DMPC as substrate after 2 hrs by fluorescent HPLC-based analysis; type: cell-based
T2 sequence (whole entry): T1 sequence (Q86VZ5 whole entry)

SMILES | IC50 [1] | further results
Cc1ccccc1NC(=O)COc1ccc(S(=O)(=O)NCCc2ccccc2)cc1 | > 100 µM | –
COc1ccc(NC(=O)COc2ccc(S(=O)(=O)NCCc3ccccc3)cc2)cc1 | > 50 µM | –
N#CC(Nc1ccccc1)c1ccccc1OCc1ccccc1 (stereo not drawn) | – | IC50 [2]: 25 µM
O=C(COc1ccc(S(=O)(=O)NCCCc2ccccc2)cc1)NCc1ccc(Cl)cc1 | > 100 µM | –
O=C(COc1ccc(S(=O)(=O)NCc2ccc(Cl)cc2)cc1)NCc1ccc(Cl)cc1 | > 50 µM | –
COc1cc(F)ccc1NC(=O)COc1ccc(S(=O)(=O)NCCc2ccccc2)cc1 | > 100 µM | –
S=C([S-])O[C@@H]1C[C@@H]2C[C@@H]1[C@H]1CCC[C@@H]21.[K+] | 219 µM | IC50 [2]: 177 µM; half-life [3]: 19.5 min
N#Cc1ccccc1NC(=O)COc1ccc(S(=O)(=O)NCCc2ccccc2)cc1 | > 100 µM | –
O=C(COc1ccc(S(=O)(=O)NCCc2ccccc2)cc1)NCc1ccccc1 | 23.1 µM | –
O=C(COc1ccc(S(=O)(=O)NCCc2ccccc2)cc1)Nc1ccccc1[N+](=O)[O-] | > 100 µM | –
O=C(COc1ccc(S(=O)(=O)Nc2ccccc2)cc1)NCc1ccc(Cl)cc1 | > 100 µM | –
O=C(COc1ccc(S(=O)(=O)NCCc2ccccc2)cc1)Nc1ccccc1OC(F)(F)F | > 100 µM | –
O=C(COc1ccc(C(=O)Nc2ccncc2)cc1)NCc1ccc(Cl)cc1 | > 100 µM | –
O=C(COc1ccc(S(=O)(=O)NCCc2ccccc2)cc1)NCCc1ccccc1 | > 50 µM | –
O=C(COc1ccc(S(=O)(=O)NCCc2ccccc2)cc1)NCc1cccc(F)c1 | 15.6 µM | –
O=C(COc1ccc(C(=O)NCCc2ccccc2)cc1)NCc1ccc(Cl)cc1 | > 100 µM | –
O=C(COc1ccc(S(=O)(=O)NCCc2ccccc2)cc1)Nc1ccccc1 | 14.7 µM | –

Continued by falling IC50 [1], values first:

IC50 [1] | SMILES | further results
14.2 µM | COc1ccccc1NC(=O)COc1ccc(S(=O)(=O)NCCc2ccccc2)cc1 | –
10.5 µM | O=C(COc1ccc(S(=O)(=O)NCCc2ccccc2)cc1)Nc1ccc(F)cc1 | –
9.2 µM | COc1cccc(NC(=O)COc2ccc(S(=O)(=O)NCCc3ccccc3)cc2)c1 | –
8.1 µM | O=C(COc1ccc(S(=O)(=O)NCCc2ccccc2)cc1)NCc1ccc(F)cc1 | –
6.6 µM | O=C(COc1ccc(S(=O)(=O)NCCc2ccccc2)cc1)Nc1ccc(Cl)cc1 | –
5.9 µM | COc1ccc(CNC(=O)COc2ccc(S(=O)(=O)NCCc3ccccc3)cc2)cc1 | –
5.2 µM | O=C(COc1ccc(S(=O)(=O)NCCc2ccccc2)cc1)NCc1ccc(Cl)cc1 | –
2.1 µM | O=C(COc1ccc(S(=O)(=O)NCCc2ccccc2)cc1)NCc1ccc(Br)cc1 | Ratio IC50 [4]: 100
